How the values were obtained:
[1] = system: HL-60; experiment: Antiproliferative activity against HL60 cells in dark; format: functional, cell-based; settings: Homo sapiens
In short: (§1)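 HL-60 cells (10^5 per well) were grown in RPMI 1640 with 15% heat-inactivated FCS and antibiotics at 37 °C in 5% CO2. After 24 h, compound was added in complete medium. For the irradiated arm, cells were kept 1 h in the dark, then given 0.789 J cm-2 UVA (365 nm lamps). Cells were incubated a further 24 h and viability read by trypan blue. IC50 is the concentration giving 50% fewer cells than control.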

[2] = system: HL-60; experiment: Antiproliferative activity against HL60 cells in presence of 0.789 J/cm2 UVA light; format: functional, cell-based; settings: Homo sapiens, HL-60, light or radiation study; in short: as §1
[3] = organism: Cavia porcellus; experiment: Phototoxicity in albino Dunkin-Hartley guinea pig skin assessed as formation of erythema at 0.14 umol/cm2; format: organism-based, Zone of skin; settings: in vivo, topical_or_ocular
In short: (§2)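 Depilated albino outbred Dunkin-Hartley guinea pigs received the compound as an ethanol solution applied topically to the skin. Animals were kept 45 min in the dark, then the treated skin was irradiated with 20 kJ m-2 UVA. Erythema was scored after 48 h.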

[4] = system: HeLa; experiment: Antiproliferative activity against HeLa cells in dark; format: functional, cell-based; settings: Homo sapiens
In short: (§3)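 HeLa cells (10^5 per well) were grown in F-12 with 10% heat-inactivated FCS at 37 °C in 5% CO2. After 24 h, medium was swapped for phenol-red-free DMEM with compound. For UVA, cells were irradiated after 1 h at 0.789 J cm-2 (365 nm), then the drug medium was replaced with complete F-12 for 24 h. In the dark arm, cells stayed 24 h with compound in complete F-12. IC50 is the concentration giving 50% fewer cells than control.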

[5] = system: HeLa; experiment: Antiproliferative activity against HeLa cells in presence of 0.789 J/cm2 UVA light; format: functional, cell-based; settings: Homo sapiens, light or radiation study; in short: as §3
[6] = organism: Cavia porcellus; experiment: Phototoxicity in albino Dunkin-Hartley guinea pig skin assessed as formation of erythema at […]; format: organism-based, Zone of skin; settings: in vivo, topical_or_ocular; in short: as §2
[7] = system: Cavia porcellus; experiment: Phototoxicity in albino Dunkin-Hartley guinea pig skin assessed as formation of erythema with edema at 0.046 umol/cm2; format: organism-based, Zone of skin; settings: in vivo, topical_or_ocular; in short: as §2
[8] = molecular target: DNA topoisomerase II (Homo sapiens) (UniProt P11388+Q02880); experiment: Inhibition of topoisomerase 2 by ATP-dependent decatenation of kinetoplast DNA; format: protein assay
In short: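 Human topoisomerase II (1 U) was incubated with 0.15 µg kinetoplast DNA and compound (1, 2, 4, 8 µM) in 20 µL for 1 h at 37 °C. The reaction was stopped with stop buffer plus proteinase K 50 µg/mL for 30 min at 37 °C. Decatenation was read on a 1% agarose gel with ethidium bromide 0.5 µg/mL in TAE, pH 8.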

IC50 [1] [µM] | IC50 [2] [µM] | IC50 [4] [µM] | IC50 [5] [µM] | inhibition [8] | Compound | Activity [3] | Activity [6] | Activity [7]
> 20 | > 20 | > 20 | > 20 | – | COc1cc2oc(=O)cc(C)c2c2oc3c(c12)CCCC3 | Not Active | – | –
7.9 | 0.61 | > 20 | 0.4 | – | Cc1cc(=O)oc2cc(OCCCN(C)C)c3c4c(oc3c12)CCCC4 | Not Active | – | –
> 20 | > 20 | > 20 | > 20 | – | Cc1cc(=O)oc2cc(O)c3c4ccccc4oc3c12 | Not Active | – | –
0.48 | 0.0105 | 3.5 | 0.0043 | Dose-dependent effect | Cc1cc(=O)oc2cc(OCCCN(C)C)c3c4ccccc4oc3c12 | – | Not Active | Active
> 20 | > 20 | > 20 | > 20 | – | Cc1cc(=O)oc2cc(O)c3c4c(oc3c12)CCCC4 | Not Active | – | –
> 20 | > 20 | > 20 | > 20 | – | COc1cc2oc(=O)cc(C)c2c2oc3ccccc3c12 | Not Active | – | –
> 20 | – | > 20 | – | – | COc1c2occc2cc2ccc(=O)oc12 [METHOXSALEN] | – | – | Active

— ChEMBL document CHEMBL1138081, “New furan side tetracyclic allopsoralen derivatives: synthesis and photobiological evaluation” (J Med Chem, 2006)
